Laboratory results as given in ChEMBL document CHEMBL1131164, “Potent cyano and carboxamido side-chain analogues of 1', 1'-dimethyl-delta8-tetrahydrocannabinol” (J Med Chem, 1998).

What was measured:
Mus musculus [1] = species: Mus musculus; test: Tested for the concentration that shows hypothermia as changes in rectal temperature (RT).; assay type: functional
Cannabinoid receptor 1 = Cannabinoid receptor 1 (Homo sapiens, UniProt P21554); test: Evaluated for its binding affinity towards Cannabinoid receptor 1 (CB1)
Mus musculus [2] = species: Mus musculus; test: Tested for the concentration for antinociception as measured by the tail-flick response (TF).; assay type: functional
Mus musculus [3] = species: Mus musculus; test: Tested for the concentration for the inhibition of spontaneous activity (SA).; assay type: functional
Mus musculus [4] = test: The compound was tested for the concentration for antinociception as measured by the tail-flick response (TF) at a dose of 30 mg/kg.; assay type: functional
In short: (§1)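 Mice, single intravenous tail-vein dose in ethanol:emulphor:saline 1:1:18 at 0.1 mL/10 g. Several measures were taken in the same mouse. SA is % of control activity, and TF is %MPE with a 10-s maximum latency. Effect is expressed as percent of the Δ9-THC maximum (90% for SA, 100% for TF).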

Mus musculus [5] = test: The compound was tested for the concentration that shows hypothermia as changes in rectal temperature (RT) at a dose of 30 mg/kg.; assay type: functional
In short: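 Mice, single intravenous tail-vein dose in ethanol:emulphor:saline 1:1:18 at 0.1 mL/10 g. Rectal temperature change (Δ°C) was measured in the same mouse as the other behavioural measures.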

Mus musculus [6] = test: The compound was tested for the concentration for the inhibition of spontaneous activity (SA) at a dose of 30 mg/kg.; assay type: functional; in short: as §1
Mus musculus [7] = species: Mus musculus; test: Tested for the concentration that shows ring immobility (RI).; assay type: functional
Mus musculus [8] = test: The compound was tested for the concentration for the inhibition of spontaneous activity (SA) at a dose of 100 mg/kg.; assay type: functional; in short: as §1
Mus musculus [9] = test: The compound was tested for the concentration for antinociception as measured by the tail-flick response (TF) at a dose of 60 mg/kg.; assay type: functional; in short: as §1

Cannabinoid receptor 1, sequence (P21554 whole entry): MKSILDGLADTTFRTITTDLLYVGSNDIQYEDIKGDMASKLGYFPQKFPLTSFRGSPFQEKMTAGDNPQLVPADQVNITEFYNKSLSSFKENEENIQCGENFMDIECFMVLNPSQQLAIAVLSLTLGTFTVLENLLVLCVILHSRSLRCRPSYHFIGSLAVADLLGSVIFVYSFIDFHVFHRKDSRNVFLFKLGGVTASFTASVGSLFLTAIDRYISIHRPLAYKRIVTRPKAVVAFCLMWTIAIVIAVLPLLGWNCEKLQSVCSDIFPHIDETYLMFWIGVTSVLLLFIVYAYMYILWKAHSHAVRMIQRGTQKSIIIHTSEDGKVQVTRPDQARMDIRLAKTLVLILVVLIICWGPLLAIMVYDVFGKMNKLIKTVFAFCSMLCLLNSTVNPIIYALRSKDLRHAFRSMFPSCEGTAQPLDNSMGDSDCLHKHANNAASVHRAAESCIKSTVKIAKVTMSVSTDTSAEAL

Compound | ED50 (Mus musculus [1]) | Ki (Cannabinoid receptor 1) | ED50 (Mus musculus [2]) | ED50 (Mus musculus [3]) | inhibition in vivo at 30 mg/kg (Mus musculus [4]) | inhibition in vivo at 30 mg/kg (Mus musculus [5]) | inhibition in vivo at 30 mg/kg (Mus musculus [6]) | ED50 (Mus musculus [7]) | inhibition in vivo at 100 mg/kg (Mus musculus [8]) | inhibition in vivo at 60 mg/kg (Mus musculus [9])
CC1=CC[C@@H]2[C@@H](C1)c1c(O)cc(C(C)(C)CCCCOc3ccc(C#N)cc3)cc1OC2(C)C | 4.24 mg/kg | 3 nM | 1.15 mg/kg | 0.1 mg/kg | – | – | – | – | – | –
CC1=CC[C@@H]2[C@@H](C1)c1c(O)cc(C(C)(C)CCCCC(=O)Nc3ccc(Cl)cc3)cc1OC2(C)C | – | 187 nM | – | – | 15% | -1.6% | 39% | – | – | –
CC1=CC[C@@H]2[C@@H](C1)c1c(O)cc(C(C)(C)CCCCC(=O)NN3CCCCC3)cc1OC2(C)C | 0.17 mg/kg | 1.2 nM | 0.16 mg/kg | 0.04 mg/kg | – | – | – | – | – | –
CC1=CC[C@@H]2[C@@H](C1)c1c(O)cc(C(C)(C)CCCCCC#N)cc1OC2(C)C | 0.005 mg/kg | 0.6 nM | 0.01 mg/kg | 0.006 mg/kg | – | – | – | – | – | –
CC1=CC[C@@H]2[C@@H](C1)c1c(O)cc(C(C)(C)CCCCC(=O)Nc3ccc(S(N)(=O)=O)cc3)cc1OC2(C)C | 1.7 mg/kg | 19 nM | 3.2 mg/kg | 2.03 mg/kg | – | – | – | – | – | –
CC1=CC[C@@H]2[C@@H](C1)c1c(O)cc(C(C)(C)CCCCC(=O)Nc3ccc(Cl)cc3Cl)cc1OC2(C)C | 3.7 mg/kg | 18 nM | 14 mg/kg | – | – | – | 27% | – | – | –
CC1=CC[C@@H]2[C@@H](C1)c1c(O)cc(C(C)(C)CCCCC(=O)NCCc3ccc(S(N)(=O)=O)cc3)cc1OC2(C)C | > 100 mg/kg | 29 nM | > 100 mg/kg | – | – | – | – | > 100 mg/kg | 60% | –
CC1=CC[C@@H]2[C@@H](C1)c1c(O)cc(C(C)(C)CCCCC(=O)NCc3ccc(S(N)(=O)=O)cc3)cc1OC2(C)C | 37 mg/kg | 60 nM | – | 31 mg/kg | – | – | – | – | – | 60%
CC1=CC[C@@H]2[C@@H](C1)c1c(O)cc(C(C)(C)CCCCC#N)cc1OC2(C)C | 0.19 mg/kg | 0.36 nM | 0.0047 mg/kg | 0.007 mg/kg | – | – | – | 0.095 mg/kg | – | –
CC1=CC[C@@H]2[C@@H](C1)c1c(O)cc(C(C)(C)CCCC(O)C#N)cc1OC2(C)C (stereo not given in full) | 1.5 mg/kg | 13 nM | 0.11 mg/kg | 0.52 mg/kg | – | – | – | 1.07 mg/kg | – | –
CC1=CC[C@@H]2[C@@H](C1)c1c(O)cc(C(C)(C)CCCCC(C#N)c3ccccc3)cc1OC2(C)C (stereo not given in full) | 4.2 mg/kg | 9.2 nM | 1.4 mg/kg | 6.51 mg/kg | – | – | – | 5.05 mg/kg | – | –
CC1=CC[C@@H]2[C@@H](C1)c1c(O)cc(C(C)(C)CCCCC(=O)N(C)C)cc1OC2(C)C | 0.12 mg/kg | 0.86 nM | 0.031 mg/kg | 0.0015 mg/kg | – | – | – | – | – | –
CCN(CC)C(=O)CCCCC(C)(C)c1cc(O)c2c(c1)OC(C)(C)[C@@H]1CC=C(C)C[C@@H]21 | 0.4 mg/kg | 13 nM | 0.1 mg/kg | 0.09 mg/kg | – | – | – | – | – | –
CCCCCCC(C)(C)c1cc(O)c2c(c1)OC(C)(C)[C@@H]1CC=C(C)C[C@@H]21 | 0.04 mg/kg | 0.77 nM | 0.04 mg/kg | 0.07 mg/kg | – | – | – | 0.05 mg/kg | – | –
CCCCCc1cc(O)c2c(c1)OC(C)(C)[C@@H]1CCC(C)=C[C@@H]21 [DRONABINOL] | 1.4 mg/kg | – | 1.4 mg/kg | 1 mg/kg | – | – | – | 1.5 mg/kg | – | –
